The text below walks through data of publication PMC7226286 (Cancer Science, 2020).

The test system of this assay is STAT3 and RAF/MEK/ERK pathways in SAS xenograft tumors. In words: Western blot of SAS xenograft tumor lysates. The format is in vivo, mice. The conditions noted are these: day 12, 6 hours after final administration. The essentials: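 Male BALB/c nude mice (6 weeks old) bearing subcutaneous SAS oral tumours; test compound (50 or 60 mg/kg), a kinase inhibitor (10 mg/kg), the combination or vehicle given orally, 5 days on/2 off from day 1 (palpable tumours). Day 12: tumours (n = 3) excised 6 h after last dose, snap-frozen, lysed; immunoblot for pY705-STAT3, STAT3, pT202/Y204-ERK1/2, ERK1/2, survivin, β-actin.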
For orientation: A western blot detects proteins with antibodies after separation by electrophoresis.

Consider `CNC(=O)c1cc(Oc2ccc(NC(=O)Nc3ccc(Cl)c(C(F)(F)F)c3)cc2)ccn1` [Sorafenib], for which the “phospho‐ERK in tumor tissues” value is listed as “clearly reduced”, the “phospho‐STAT3 in tumor tissues” value is reported as “clearly reduced” and the “survivin in tumor tissues” value is given as “moderately suppressed”.
